Measurements pooled from the literature.
Each line is one published result; the experiments were not run side by side. ≈ marks a conversion by molar mass, not a printed value.

| SMILES | tested on | assay | test system | conditions | measurement | value |
| --- | --- | --- | --- | --- | --- | --- |
| CC[C@H]1OC(=O)[C@H](C)[C@@H](O[C@H]2C[C@@](C)(OC)[C@@H](O)[C@H](C)O2)[C@H](C)[C@@H](O[C@@H]2O[C@H](C)C[C@H](N(C)C)[C@H]2O)[C@](C)(O)C[C@@H](C)/C(=N\OCOCCOC)[C@H](C)[C@@H](O)[C@]1(C)O | Enterococcus faecalis | microbial growth |  | clinical isolate | MIC90 | > 128 µg/mL |
| CNC(=S)NN=Cc1ccc(O)c(OC)c1 | Leishmania major | parasite growth | J774.A1 | 72 h, intracellular, amastigote | IC50 | 112 µM |
| COc1ccc(Nc2cnnc3cc(-c4cnc(N5CCCN(C)CC5)nc4)ccc23)nc1 | Leishmania major | parasite growth |  | intracellular, amastigote | EC50 | > 23 µM |
| C[C@@H]1[C@H](O)[C@@H](C)/C=C/C=C/C=C/C=C/C=C/C=C/C=C/[C@H](O[C@@H]2O[C@H](C)[C@@H](O)[C@H](N)[C@@H]2O)C[C@@H]2O[C@](O)(C[C@@H](O)C[C@@H](O)[C@H](O)CC[C@@H](O)C[C@@H](O)CC(=O)O[C@H]1C)C[C@H](O)[C@H]2C(=O)O | Leishmania major | parasite growth, MTT |  | 72 h, promastigote | IC50 | 9.6 µM |
| CCC(=CCc1c(O)cc2c(c1O)C(=O)C[C@@H](c1ccccc1O)O2)CC | HeLa | cell growth or viability, MTT |  | 30 µM, 48 h | inhibition | 9.27% |
| COc1ccc(Nc2cnnc3cc(-c4cnc(N5CCN(C)CC5)nc4)ccc23)cc1Cl | Leishmania major | parasite growth |  | intracellular, amastigote | EC50 | > 2.2 µM |
| CCC(=CCc1c(O)cc2c(c1O)C(=O)C[C@@H](c1ccc(O)cc1)O2)CC | HeLa | cell growth or viability, MTT |  | 100 µM, 48 h | inhibition | 99.5% |
| COc1c(N2C[C@@H]3CCCN[C@@H]3C2)c(F)cc2c(=O)c(C(=O)O)cn(C3CC3)c12 | Enterococcus faecalis | microbial growth, broth dilution |  | clinical isolate | MIC50 | 0.5 µg/mL (≈ 1.25 µM) |
